This note sets out measurements from ChEMBL document CHEMBL4368920, “Discovery of 2,4-diamino-5-cyanopyrimidine derivatives as protein kinase C theta inhibitors with mitigated time-dependent drug-drug interactions” (Bioorg Med Chem, 2019).

The target in one data set is CYP3A4 (Homo sapiens, UniProt P08684). Briefly: Time-dependent inhibition of CYP3A4 in human liver microsomes assessed as residual activity at 5 uM using midazolam as substrate preincubated for 30 mins followed by substrate addition and measured after 20 mins in presence of NADPH by LC-MS/MS analysis relative to control. It counts as ADME. As to conditions: probe midazolam, read-out: Activity. The essentials:
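Human liver microsomes at 0.1 mg/mL in 100 mM potassium sodium phosphate (pH 7.4) with 1 mM NADPH and 0.1 mM EDTA, compound at 5 μM. Midazolam added either with no preincubation or after 30 min preincubation at 37 °C. Reaction run 20 min at 37 °C and stopped with acetonitrile. Residual activity is 30-min activity as a percentage of 0-min activity.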
(Liver microsomes are a subcellular fraction often used to study metabolism.)

Data set [1] addresses T1, Protein kinase C theta type (Homo sapiens, UniProt Q04759). Briefly: Inhibition of recombinant human full length PKCtheta using biotin-labelled STK substrate-1 as substrate after 60 mins by fluorescence assay.
A short description of data set [2]: AUC (0 to 24 hrs) in Sprague-Dawley rat at 1 mg/kg, po by LC-MS/MS analysis. It is filed as ADME, organism-based. As to conditions: in vivo. Set-up: time < 24 hr, dose 1 mg/kg, route oral. Summed up: (§1)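 Female SD rats, 1 mg/kg given as a single i.v. or oral dose in DMF/propylene glycol/1N HCl/saline (25/25/0.2/49.8). Blood sampled at multiple times up to 24 h. Unchanged compound in plasma measured by LC-MS/MS. Parameters derived by noncompartmental analysis. F taken as the AUC ratio of oral to i.v. dosing. Each value is the mean of three animals.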

For a further data set, the system named is Rattus norvegicus. Briefly: Immunosuppressive activity in Lewis rat transplanted with ACI rat cardiac tissue assessed as reduction in graft rejection by measuring mean survival days at 1 mg/kg, po administered for 14 consecutive days co-treated with tacrolimus (reference value: 7 days). It is filed as functional. The essentials:
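ACI donor hearts into Lewis recipients, abdominal vascularized heterotopic transplant under aseptic conditions; pentobarbital 40 mg/kg i.p. anaesthesia. Agent in propylene glycol, given orally with tacrolimus (0.02 mg/kg) for 14 consecutive days starting on operation day. Graft survival recorded per animal and median survival time reported (n = 9).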

The nature of data set [3]: Tmax in Sprague-Dawley rat at 1 mg/kg, po by LC-MS/MS analysis. It is filed as ADME, organism-based. As to conditions: in vivo. Summed up: as §1
The nature of data set [4]: Elimination half life in Sprague-Dawley rat at 1 mg/kg, iv by LC-MS/MS analysis. It counts as ADME, organism-based. Conditions: in vivo, read-out: beta t1/2 (converted). The essentials: as §1
The nature of data set [5]: Volume of distribution at steady state in Sprague-Dawley rat at 1 mg/kg, iv by LC-MS/MS analysis. It counts as ADME, organism-based. Conditions: in vivo, read-out: Vdss. The essentials:
as §1

Data set [6] can be described thus: Oral bioavailability in Sprague-Dawley rat at 1 mg/kg by LC-MS/MS analysis. It counts as ADME, organism-based. Conditions: in vivo. The essentials: as §1
The nature of data set [7]: Total clearance in Sprague-Dawley rat at 1 mg/kg, iv by LC-MS/MS analysis. Conditions: in vivo. It counts as ADME, organism-based. The essentials:
as §1

Data set [8] is described as follows: Aqueous solubility of the compound at pH 6.8 at 130 uM after 20 hrs by HPLC analysis. It is filed as physicochemical. Conditions: aqueous solution. The essentials:
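DMSO stock diluted to 130 μM with pH 6.8 aqueous buffer. Incubated 20 h at 25 °C, precipitate removed by filtration, filtrate concentration measured by HPLC.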

Data set [9] addresses T1, Protein kinase C theta type. Description: Inhibition of PKCtheta in human Jurkat cells assessed as reduction in IL2 production after 14 hrs by luciferase reporter gene assay. It counts as cell-based. The essentials:
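Jurkat cells transiently transfected with a pGL3-IL2 promoter firefly luciferase plasmid. Stimulated with anti-CD3 plus anti-CD28 antibodies in the presence of compound for 14 h, then luciferase substrate added. IC50 from duplicates in one experiment.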

Data set [10] is described as follows: AUC (0 to 24 hrs) in Sprague-Dawley rat at 1 mg/kg, iv by LC-MS/MS analysis. It counts as ADME, organism-based. Further details: time < 24 hr, dose 1 mg/kg, route intravenous. As to conditions: in vivo. The essentials:
as §1

A short description of data set [11]: Cmax in Sprague-Dawley rat at 1 mg/kg, po by LC-MS/MS analysis. Conditions: in vivo. Further details: dose 1 mg/kg, route oral. It counts as ADME, organism-based. Summed up: as §1

Converted amounts (≈) assume the structure as drawn. Where only a bound is given, the exact number is not on record here.

T1 sequence (Q04759 whole entry): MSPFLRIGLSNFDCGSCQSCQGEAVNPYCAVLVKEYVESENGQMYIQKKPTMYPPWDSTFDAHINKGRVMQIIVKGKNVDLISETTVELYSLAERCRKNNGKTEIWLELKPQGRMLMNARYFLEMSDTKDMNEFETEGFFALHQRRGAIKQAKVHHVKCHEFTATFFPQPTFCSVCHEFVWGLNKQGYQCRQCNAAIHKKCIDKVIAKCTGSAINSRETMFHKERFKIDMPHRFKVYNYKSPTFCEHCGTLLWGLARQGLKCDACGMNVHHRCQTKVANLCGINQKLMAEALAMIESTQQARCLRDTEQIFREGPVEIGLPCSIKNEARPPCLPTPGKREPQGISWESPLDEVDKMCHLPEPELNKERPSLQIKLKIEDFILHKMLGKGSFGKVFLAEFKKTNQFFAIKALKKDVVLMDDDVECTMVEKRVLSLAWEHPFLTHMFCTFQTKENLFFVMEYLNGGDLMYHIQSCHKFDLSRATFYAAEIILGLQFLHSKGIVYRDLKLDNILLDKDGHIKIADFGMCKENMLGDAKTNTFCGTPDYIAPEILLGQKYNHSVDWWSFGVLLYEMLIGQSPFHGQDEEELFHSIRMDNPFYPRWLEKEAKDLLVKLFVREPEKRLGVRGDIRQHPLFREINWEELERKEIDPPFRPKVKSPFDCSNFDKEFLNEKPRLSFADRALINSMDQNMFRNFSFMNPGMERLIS
Sequence of CYP3A4 (P08684 whole entry): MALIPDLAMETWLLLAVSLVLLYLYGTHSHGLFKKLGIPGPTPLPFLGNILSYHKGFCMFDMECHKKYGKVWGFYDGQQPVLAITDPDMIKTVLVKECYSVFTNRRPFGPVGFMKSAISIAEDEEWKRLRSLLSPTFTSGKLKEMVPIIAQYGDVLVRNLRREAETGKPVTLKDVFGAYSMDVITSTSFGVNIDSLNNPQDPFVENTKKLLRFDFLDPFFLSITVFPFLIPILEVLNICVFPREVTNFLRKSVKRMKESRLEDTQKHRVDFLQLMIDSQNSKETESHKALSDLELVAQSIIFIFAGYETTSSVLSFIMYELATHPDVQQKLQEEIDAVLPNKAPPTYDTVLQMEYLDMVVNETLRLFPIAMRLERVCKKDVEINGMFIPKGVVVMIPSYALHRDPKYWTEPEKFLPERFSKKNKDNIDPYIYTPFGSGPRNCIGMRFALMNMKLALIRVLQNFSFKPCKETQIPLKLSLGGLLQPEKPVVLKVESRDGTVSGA

In general, IC50 refers to the point on the concentration scale where inhibition reaches its midpoint. Consider `N#Cc1cnc(NCc2ccccc2OC(F)(F)F)nc1NCC12CC3CC(C1)C(NC1CCCCC1)C(C3)C2` (stereo not given), for which the activity at 20 min, 5 µM at CYP3A4 was 43%. For the same compound, the IC50 in data set [1] was found to be 1.9 nM.

A word on the AUC(0-t): it is the area under the concentration-time curve up to a stated or last time point. Read a low AUC(0-t) as low exposure. The term Tmax denotes the time from dosing to the highest level. One may read the bioavailability as dose-corrected exposure relative to a reference, in per cent. The low end stands for little systemic uptake, the high end for much systemic uptake. Usually clearance stands for the volume of plasma or blood freed of the substance per unit of time. Low readings indicate inefficient removal, high ones efficient removal. The solubility is the concentration that dissolves in the medium under given conditions. A lower solubility goes with a poorly soluble substance. For orientation: Cmax means the peak of the concentration-time curve. `CSc1ncccc1CNc1ncc(C#N)c(NCC23CC4CC(C2)C(NC[C@H]2CC[C@H](O)CC2)C(C4)C3)n1` (stereo not given in full): the AUC(0-t) at 24 h in data set [2] worked out at 145 ng·h/mL; in [10], 248 ng·h/mL. Further, the MSD in the data set with Rattus norvegicus is 20 days. In addition, the Tmax in data set [3] is 3.33 h. For the same compound, in [4], the half-life is 3.97 h. Also, the activity at 20 min, 5 µM at CYP3A4 was 98%. In addition, the Vd in [5] was found to be 12.9 L/kg. The bioavailability in data set [6] was found to be 58.3%. This compound came in with a clearance in data set [7] of 66.7 mL/min/kg. For the same compound, the IC50 in data set [1] turned out to be 0.44 nM; in [9] it was 10 nM. The compound also came in with a solubility at 20 h, 130 µM in data set [8] of more than 50 µM. In data set [11], this compound returned a Cmax of 12.4 ng/mL.

`N#Cc1cnc(NCc2ccccc2C(F)(F)F)nc1NCC12CC3CC(C1)C(NC[C@H]1CC[C@H](O)CC1)C(C3)C2` (stereo not given in full): the activity at 20 min, 5 µM at CYP3A4 amounted to 63%. Also, the IC50 stood at 0.57 nM in data set [1] and 17 nM in data set [9].

Turning to `N#Cc1cnc(NCc2ccccc2OC(F)(F)F)nc1NCC12CC3CC(C1)C(NCCO)C(C3)C2` (stereo not given), the activity at 20 min, 5 µM at CYP3A4 was determined as 36%. Moreover, the IC50 in data set [1] was found to be 0.7 nM.

In the case of `CSc1ccccc1CNc1ncc(C#N)c(NCC23CC4CC(C2)C(NC[C@H]2CC[C@H](O)CC2)C(C4)C3)n1` (stereo not given in full), the activity at 20 min, 5 µM at CYP3A4 amounted to 92%. The results for the IC50 in data set [1] and in [9] were 0.94 nM and 16 nM, respectively. Also, the concentration in solution in data set [8] (solubility at 20 h, 130 µM) was 45 µM (≈ 24.6 µg/mL).

As for `CC(C)Sc1ncccc1CNc1ncc(C#N)c(NCC23CC4CC(C2)C(NC[C@H]2CC[C@H](O)CC2)C(C4)C3)n1` (stereo not given in full), the activity at 20 min, 5 µM on CYP3A4 came out at 66%. Moreover, the IC50 in [1] was 0.23 nM; in data set [9], 3 nM. This compound gave a solubility at 20 h, 130 µM in data set [8] of less than 1 µM.

For the compound `CCSc1ncccc1CNc1ncc(C#N)c(NCC23CC4CC(C2)C(NC[C@H]2CC[C@H](O)CC2)C(C4)C3)n1` (stereo not given in full), the activity at 20 min, 5 µM at CYP3A4 turned out to be 80%. For the same compound, the IC50 was 0.46 nM in data set [1] and less than 3 nM in data set [9]. For the same compound, the concentration in solution in data set [8] (solubility at 20 h, 130 µM) came to 16 µM (≈ 8.99 µg/mL).

On to `CC(C)NC1C2CC3CC1CC(CNc1nc(NCc4ccccc4OC(F)(F)F)ncc1C#N)(C3)C2` (stereo not given), for which the activity at 20 min, 5 µM at CYP3A4 is 29%. The half-maximal inhibitory concentration (IC50) in [1] was less than 1 nM.

On to `COc1ncccc1CNc1ncc(C#N)c(NCC23CC4CC(C2)C(NC[C@H]2CC[C@H](O)CC2)C(C4)C3)n1` (stereo not given in full), for which the activity at 20 min, 5 µM on CYP3A4 was determined as 94%. In addition, the IC50 in data set [1] was found to be 1.9 nM; in [9], 43 nM. Also, the solubility at 20 h, 130 µM in [8] is more than 50 µM.

Regarding `N#Cc1cnc(NCc2ccccc2OC(F)(F)F)nc1NCC12CC3CC(C1)C(N[C@H]1CC[C@H](N)CC1)C(C3)C2` (stereo not given in full), on CYP3A4, the activity at 20 min, 5 µM came to 59%. The IC50 in data set [1] was determined as 0.1 nM.

Turning to `N#Cc1cnc(NCc2ccccc2Cl)nc1NCC12CC3CC(C1)C(NC[C@H]1CC[C@H](O)CC1)C(C3)C2` (stereo not given in full), the activity at 20 min, 5 µM at CYP3A4 was determined as 77%. Further, the concentration for half-maximal inhibition (IC50) in data set [1] turned out to be 1.4 nM; in data set [9], 22 nM. The amount in solution in data set [8] (solubility at 20 h, 130 µM) came to 1.1 µM (≈ 0.589 µg/mL).

`N#Cc1cnc(NCc2ccccc2OC(F)(F)F)nc1NCC12CC3CC(C1)C(NC[C@H]1CC[C@H](O)CC1)C(C3)C2` (stereo not given in full): the activity at 20 min, 5 µM at CYP3A4 was 70%. Besides, the IC50 came to 0.42 nM in [1] and 11 nM in [9]. This compound registered a solubility at 20 h, 130 µM in [8] of less than 1 µM.

As for `CS(=O)(=O)c1ncccc1CNc1ncc(C#N)c(NCC23CC4CC(C2)C(NC[C@H]2CC[C@H](O)CC2)C(C4)C3)n1` (stereo not given in full), in data set [8], the solubility at 20 h, 130 µM is more than 100 µM. For the same compound, in [9], the IC50 came to 140 nM.

For the compound `N#Cc1cnc(NCc2ccccc2OC(F)(F)F)nc1NCC12CC3CC(C1)C(NC1CCOCC1)C(C3)C2` (stereo not given), the activity at 20 min, 5 µM on CYP3A4 was 41%. Also, the IC50 in data set [1] is less than 1 nM.

`N#Cc1cnc(NCc2ccccc2OC(F)(F)F)nc1NCC12CC3CC(C1)C(N[C@H]1CC[C@@H](O)CC1)C(C3)C2` (stereo not given in full): the activity at 20 min, 5 µM on CYP3A4 amounted to 43%. For the same compound, the IC50 in data set [1] turned out to be 0.66 nM.

On to `CC(C)Oc1ncccc1CNc1ncc(C#N)c(NCC23CC4CC(C2)C(NC[C@H]2CC[C@H](O)CC2)C(C4)C3)n1` (stereo not given in full), for which the activity at 20 min, 5 µM at CYP3A4 was 87%. The values for the IC50 in data set [1] and in [9] were 0.59 nM and 18 nM, respectively. The compound also came in with a solubility at 20 h, 130 µM in data set [8] of more than 100 µM.

As for `COc1nnccc1CNc1ncc(C#N)c(NCC23CC4CC(C2)C(NC[C@H]2CC[C@H](O)CC2)C(C4)C3)n1` (stereo not given in full), in [1], the IC50 was more than 100 nM. The compound further displayed a solubility at 20 h, 130 µM in [8] of more than 100 µM.

For `N#Cc1cnc(NCc2ccccc2OC(F)(F)F)nc1NCC12CC3CC(C1)C(N[C@H]1CC[C@H](O)CC1)C(C3)C2` (stereo not given in full), the activity at 20 min, 5 µM on CYP3A4 is 64%. For the same compound, the IC50 in data set [1] worked out at 0.38 nM.

In the case of `C[S+]([O-])c1ncccc1CNc1ncc(C#N)c(NCC23CC4CC(C2)C(NC[C@H]2CC[C@H](O)CC2)C(C4)C3)n1` (stereo not given in full), the IC50 is 32 nM in data set [1] and 170 nM in data set [9]. Further, in data set [8], the solubility at 20 h, 130 µM was more than 100 µM.
